Our source for the inhibition values is PubChem BioAssay AID493091 (Sanford-Burnham Center for Chemical Genomics, 2011).

The inhibition is the change of the read-out against control, counted positive when it falls.

In all, about 340,000 compounds went through this assay and about 3,000 (0.88%) were called active. The entries come from a sample that favours actives as a whole. Unmarked numbers belong to inactive results.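 Rule for the calls: active = inhibition above about 50% at 20 µM (limit read from the data); inactive = the rest.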

This experiment deals with Carboxy-terminal domain RNA polymerase II polypeptide A small phosphatase 1 (Homo sapiens) (UniProt Q9GZU7). In words: Scp-1 phosphatase inhibitors, primary screen, biochemical, colorimetric, uHTS (AID 493091).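 Note: plate controls were DMSO wells with enzyme for no effect and wells lacking enzyme for full effect.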 Conditions: Recombinant Scp1, phosphopeptide, malachite green phosphate absorbance; at 20 µM; active compounds read high. Put shortly: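 Test system – truncated SCP-1 phosphatase (76-261aa) · Reagent – Phosphorylated 17-residue peptide substrate · Incubation – 45 min room-temperature reaction, 5 min colour, 30 min stabiliser · Detection – colorimetric phosphate reagent with accelerator and stabiliser, absorbance at 630 nm · Measure – % inhibition at 20 µM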
Chain of Carboxy-terminal domain RNA polymerase II polypeptide A small phosphatase 1 (Homo sapiens) (Q9GZU7 76-261 limits assumed): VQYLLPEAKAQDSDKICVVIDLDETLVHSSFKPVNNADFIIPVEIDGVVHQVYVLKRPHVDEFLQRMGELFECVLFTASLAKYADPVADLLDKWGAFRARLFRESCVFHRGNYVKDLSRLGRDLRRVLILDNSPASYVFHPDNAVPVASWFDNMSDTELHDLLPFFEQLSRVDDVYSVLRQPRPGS
Take `CCOCCCNC(=S)Nc1ccc2nc(N3CCN(CC)CC3)cc(C)c2c1`: the inhibition is -1.55%.
The figure for `CC1=CC(C)(C)N(C(=O)CSc2nnc(-c3ccccc3)o2)c2ccc(C)cc21` is -2.74%.
Under `C[C@H](CO)N1C[C@H](C)[C@H](CN(C)C(=O)Nc2ccc(C(F)(F)F)cc2)Oc2c(NC(=O)c3ccncc3)cccc2C1=O` stands 88% (active); under `Cc1ccc2nc3c(cc(C(=O)NCCc4ccccc4)c(=N)n3CC3CCCO3)c(=O)n2c1` (stereo unspecified), 1.78%; under `Cc1ccsc1-c1nc(CSCC(=O)NCCN2CCCC2)c(C)o1`, -6.12%.
The figure for `COc1ccc2oc(=O)cc(-c3cc4ccccc4o3)c2c1` is -1.71%; for `CCN1/C(=C\c2ccc3ccccc3[n+]2CC)Sc2cc(C)ccc21` it is 21.8%.
As to `O=C(N/N=C/c1ccco1)c1csc2c1CCCC2`, the inhibition was 0.11%.
The figure for `COc1ccc(Cc2nnc(NC(=O)Cc3cccs3)s2)cc1` is 87% (active); for `COc1ccccc1/C=C/C=N/NC(=O)CN1CCN(Cc2ccccc2)CC1` it is -7.3%; for `CC1CN(S(=O)(=O)c2ccccc2)C(C)CN1S(=O)(=O)c1ccccc1` (stereo unspecified) it is 15.5%.
Under `O=C1NN(c2ccccc2)C(=O)/C1=C/c1ccc(-c2cccc(C(=O)O)c2)o1` stands 52% (active).
Under `O=C(NC(=S)Nc1ccc(Cl)c(C(=O)O)c1)c1cncc(Br)c1` stands 5.31%; under `COc1ccc(NC(=O)COC(=O)c2n[nH]c3ccccc23)c(OC)c1`, -9.82%; under `CCOc1ccc(Nc2nc(Cc3nnc(SCC(=O)NC4CCCC4)n3C)cs2)cc1`, -5.22%.
Take `Cc1ccccc1CSc1nnc(-c2ccccn2)n1N`: the inhibition is -3.67%.
Under `CCOc1ccc(OCC)c(NC(=O)CCS(=O)(=O)c2ccc(C)cc2)c1` stands -14.2%.
For `C=C1c2cccc(OC)c2O[C@H](C(=O)OCC)[C@@H]1CCCCCC`, the inhibition is 101% (active).
The figure for `Cn1c(N)c(C(=O)COC(=O)c2cccc(S(=O)(=O)N3CCOCC3)c2)c(=O)n(C)c1=O` is 3.96%; for `CNC1(c2nnnn2-c2c(C)cccc2C)CCOC(C)(C)C1` (stereo unspecified) it is -10.7%; for `O=C(CCNC(=O)c1ccccc1)NN=Cc1ccc(Br)o1` it is 70.2% (active).
Consider `COc1ccccc1N1CCN(C(=O)c2cc(=O)c3cc(C)cc(C)c3o2)CC1`, for which the inhibition is -7.13%.
Under `O=c1[nH]n(-c2ccc([N+](=O)[O-])cc2)c(=O)c2ccccc12` stands 52.1% (active); under `Cc1ccc(C(=O)NNc2ncnc3ccccc23)cc1`, 5.78%; under `COc1ccccc1NC(=O)c1ccc(N2CC3CC(C2)c2cccc(=O)n2C3)c(NC(=O)c2cccnc2)c1` (stereo unspecified), -3.99%.
The figure for `O=C(Nc1ccc(Cl)cc1)C1c2cccc[n+]2CC(=O)N1Cc1ccc2c(c1)OCO2` (stereo unspecified) is 39.5%; for `CC1CCCCC1NC(=O)C1CCCN1S(=O)(=O)c1cccc2nsnc12` (stereo unspecified) it is -9.08%; for `CC(C)CCOc1ccc(C(=O)C[N+]2(C)CCOCC2)cc1` it is 51% (active).
Under `O=C(CNC(=O)c1n[nH]c2ccccc12)Nc1cc(Cl)ccc1Cl` stands 5.8%; under `C/C=C(/C)C(=O)Nc1cccc(C2=NOC3(C2)C[C@@H](C(N)=O)N(C(=O)C2(C)CC2)C3)c1` (stereo partly specified), -2.33%.
As to `O=C(CN1CCCCC1)NC(=O)Nc1ccccc1F`, the inhibition was 1.25%.
Turning to `CC1CCC(NC(=O)CNC(=O)c2ccc3ccccc3c2)CC1` (stereo unspecified), the inhibition is -3.85%.
Regarding `O=C1C(=O)N(c2ccccc2)c2ccccc21`, the inhibition is -4.37%.
Under `COc1cnn(-c2ccc([N+](=O)[O-])cc2)c(=O)c1Cl` stands -3.84%.
In the case of `CCCc1cc(=O)[nH]c(SCC(=O)Nc2ccc(C(=O)Nc3ccccc3OC)cc2)n1`, the inhibition was -2.71%.
Under `CCN1/C(=C/c2ccc3ccc(C)cc3[n+]2CC)Sc2ccccc21` stands 64.2% (active).
The figure for `CCOC(=O)C1CCN(C(=O)C2CCCN(S(=O)(=O)c3ccc(OC)c(Cl)c3)C2)CC1` (stereo unspecified) is -4.52%.
In the case of `CCc1ccc(NC(=O)CS(=O)CC(=O)NCCCc2ccccc2)cc1` (stereo unspecified), the inhibition is 93.4% (active).
Under `O=C(COC(=O)c1cccs1)NCc1cccs1` stands -4.94%; under `O=C(COC(=O)c1ccccc1)Nc1cccc(S(=O)(=O)N2CCOCC2)c1`, -6.52%.
On to `COc1ccc(C2C3=C(OC(C)=O)c4ccccc4C3=Nc3c2c(=O)n(C)c(=O)n3C)cc1` (stereo unspecified), for which the inhibition was -10.3%.
The figure for `COc1ccccc1N(CC(=O)NC1CCCC1)C(=O)C1(C)CC(=O)N=C2C=CC(C)=CN21` (stereo unspecified) is -2.31%; for `O=C(COC(=O)c1ccc(F)cc1F)Nc1ncccn1` it is 87% (active); for `COc1ccc2oc(C(=O)NCC(Cc3ccccc3)N(C)C)c(C)c2c1` (stereo unspecified) it is -2.96%.
Under `C[C@H](CO)N1C[C@H](C)[C@@H](CN(C)S(=O)(=O)c2ccc(F)cc2)Oc2ccc(NC(=O)CCC(F)(F)F)cc2C1=O` stands -5.81%; under `Cn1c2ccccc2c(=O)c2c(=O)n(Cc3ccco3)c(COc3ccccc3)nc21`, 92.9% (active); under `CCn1cc(C(=O)NCC(=O)NC(C)(C)CO)c(=O)c2cc3c(cc21)OCO3`, -9.05%.
As to `O=C(Nc1cc2c3c(c1)CC(=O)N3CCC2)c1ccccc1F`, the inhibition was -6.14%.
Turning to `CN(c1ccccc1)S(=O)(=O)c1ccc(Cl)c(C(=O)OCC(N)=O)c1`, the inhibition is -10.7%.
Under `O=C(COc1ccc(/C=N/NC(=O)c2ccc(O)cc2)cc1)Nc1ccc([N+](=O)[O-])cc1` stands -4.15%; under `COc1ccc(N2CCN(C(=O)CSc3nnc4ncccn34)CC2)cc1`, -6.4%.
Under `O=C(c1ccc2c(c1)OCO2)N1CCNc2ccccc2C1` stands 54.2% (active); under `CCSC1=C(C#N)C(=O)n2c1cc1c2CCCC1`, -1.97%; under `Nc1ncc(CN2CCCC(C(=O)Nc3ccc(-c4ccco4)cc3)C2)cn1` (stereo unspecified), -3.44%.
As for `O=C(O)c1cccc(NC(=O)c2cc(-c3cccc(Cl)c3)nc3ccccc23)c1`, the inhibition was 5.17%.
Under `COc1ccc(CC(=O)N2N=C(C)CC2(O)C(F)(F)F)cc1` (stereo unspecified) stands -2.15%; under `COC(=O)C[n+]1cccc2ccccc21`, 105% (active); under `COc1ccc(Cc2nnc(SCC(=O)Nc3ccc(C)c(Cl)c3)[nH]c2=O)cc1`, 48%.
As for `CCCNC(=O)CCc1c(C)nc2c(c(C)nn2-c2ccccc2)c1C`, the inhibition was -19%.
Under `O=C(COC(=O)c1ccco1)NCc1ccc(Cl)cc1` stands -4.57%.
For `CCOc1ccccc1Nc1nnc(SCC(=O)NCC2CCCO2)s1` (stereo unspecified), the inhibition is -9.59%.
The figure for `COCCCNc1nc2ccccc2nc1NS(=O)(=O)c1ccc(F)cc1` is 54.7% (active).
Under `CN(C(=O)COC(=O)Cc1ccccc1[N+](=O)[O-])C1CCS(=O)(=O)C1` (stereo unspecified) stands 1.98%; under `Nc1nc(NCC(=O)O)nc(N2CCCCCC2)c1[N+](=O)[O-]`, 6.19%; under `O=C(CN1CCN(c2ccc(Cl)cc2)CC1)c1ccccc1`, 52% (active).
For the compound `O=C(CCS(=O)(=O)c1ccc(Br)cc1)NCCc1ccc(Cl)cc1`, the inhibition was 80% (active).
Under `O=C(c1ccc(S(=O)(=O)NCc2ccco2)cc1)N1CCN(c2ccccc2)CC1` stands 22.5%; under `Cc1cc(C)n2nc(SCC(=O)NC(=O)NCc3ccco3)nc2n1`, 7.37%.
Under `CCCCNc1nc2ccccc2nc1NS(=O)(=O)c1cccs1` stands -7.43%.
The figure for `C=CCn1cnc2scc(-c3ccccc3)c2c1=O` is -18.1%.
In the case of `O=C(C1CCCO1)N1CCN(S(=O)(=O)c2ccc(Br)cc2)CC1` (stereo unspecified), the inhibition was -5.02%.
As to `CN(C)CCCN(C(=O)c1ccc(S(=O)(=O)N2CCCCCC2)cc1)c1nc2ccc(Br)cc2s1`, the inhibition was 11.7%.
As for `CN(C)c1nc2n(c(=O)n1)CCO2`, the inhibition was 1.74%.
The figure for `Cc1ccc(S(=O)(=O)/N=S(\C)C(C)C)cc1` (stereo unspecified) is -1%; for `COc1ccc(S(=O)(=O)N(C)CC(=O)N2CCCC2)cc1Cl` it is -2.74%.
Under `Cc1ccc(-n2c(O)c(C=Nc3ccc(S(=O)(=O)Nc4ncccn4)cc3)c3ccccc3c2=O)cc1C` stands -12.6%; under `Cc1ccc(-c2c3c(=O)n(C)c(=O)n(C)c3cn2-n2cnnc2)cc1`, -6%.
The figure for `O=C(COC(=O)c1ccccc1O)NCc1ccco1` is 67.2% (active); for `CN(Cc1ccccc1)C(=O)c1ccc(NC2=NC3CS(=O)(=O)CC3S2)cc1` (stereo unspecified) it is -3.86%; for `CCc1nnc(SCc2cccc(F)c2)nc1CC` it is -10.3%.
Consider `CCOC(=O)C1CCCN(C(=O)c2ccc(CS(=O)(=O)c3ccc(Br)cc3)o2)C1` (stereo unspecified), for which the inhibition was 5.99%.
Under `COc1c(C(C)C)oc2cc3oc(=O)ccc3cc12` stands -9.44%; under `COc1ccc(Cl)cc1C=CC=NNC(=O)c1ccncc1`, 54.2% (active); under `Cc1ccc(NC(=O)CN(C)C(=O)c2ccc(Br)o2)cc1`, 1.38%.
Under `Cc1c(CC(=O)N2CCN(C(=O)C3COc4ccccc4O3)CC2)c(=O)oc2c(O)c(O)ccc12` (stereo unspecified) stands 79.7% (active).
Under `CCOC(=O)CCc1c(C)c2ccc(OCc3nn[nH]n3)c(C)c2oc1=O` stands 2.8%; under `Cc1ccc(CNC(=O)CCNC(=O)Cn2ccc3ccccc3c2=O)cc1`, -12.1%; under `C=CCOc1c2ccc(C(=O)N(CC)c3ccc(OC)cc3)cc2nn1C`, -2.27%.
Consider `COc1cccc(NC(=O)CCNS(=O)(=O)c2ccc3c(c2)oc(=O)n3C)c1`, for which the inhibition was 6.79%.
The figure for `CCc1ccc(NC(=O)CS(=O)CC(=O)N2CCN(c3ccccc3F)CC2)cc1` (stereo unspecified) is -3.07%; for `Cc1ccc(NC(=O)COc2ccc(/C=N\NC(=O)c3cccnc3)cc2)cc1C` it is 73% (active).
